Data taken from ChEMBL document CHEMBL4321879, “Novel Class of Colony-Stimulating Factor 1 Receptor Kinase Inhibitors Based on an o-Aminopyridyl Alkynyl Scaffold as Potential Treatment for Inflammatory Disorders” (J Med Chem, 2020).
Activity calls are given as the source filed them. No cut-off for these calls is given here.

Assays:
[1] = molecular target: Tyrosine-protein kinase BTK (Homo sapiens) (UniProt Q06187); test: Inhibition of recombinant human full-length N-terminal His6-tagged BTK expressed in baculovirus infected Sf21 insect cells at 1000 nM using poly (Glu, Tyr)4:1 as substrate measured after 1 hr by ELISA relative to control
Tyrosine-protein kinase BTK (Homo sapiens), sequence (Q06187 whole entry): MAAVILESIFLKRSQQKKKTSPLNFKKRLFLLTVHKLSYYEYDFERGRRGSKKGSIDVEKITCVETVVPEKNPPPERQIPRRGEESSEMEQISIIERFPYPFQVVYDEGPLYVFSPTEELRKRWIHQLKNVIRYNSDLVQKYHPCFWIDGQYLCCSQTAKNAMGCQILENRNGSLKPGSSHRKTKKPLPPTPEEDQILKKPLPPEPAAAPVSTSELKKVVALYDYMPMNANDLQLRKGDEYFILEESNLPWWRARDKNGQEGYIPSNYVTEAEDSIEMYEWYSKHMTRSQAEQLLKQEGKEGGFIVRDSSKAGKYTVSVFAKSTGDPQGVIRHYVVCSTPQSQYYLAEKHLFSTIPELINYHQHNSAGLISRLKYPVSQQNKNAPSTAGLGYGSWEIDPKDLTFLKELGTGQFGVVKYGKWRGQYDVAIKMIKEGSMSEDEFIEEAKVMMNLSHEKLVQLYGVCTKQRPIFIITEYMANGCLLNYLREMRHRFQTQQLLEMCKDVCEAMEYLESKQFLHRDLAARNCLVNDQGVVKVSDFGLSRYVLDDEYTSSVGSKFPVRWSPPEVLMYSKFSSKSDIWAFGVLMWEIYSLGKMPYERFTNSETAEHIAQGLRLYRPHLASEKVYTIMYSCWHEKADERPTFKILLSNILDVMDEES
Procedure, shortened: (§1)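 ELISA kinase assay: recombinant kinase added to wells precoated with poly(Glu,Tyr)4:1 and incubated with compound in reaction buffer containing 5 μM ATP, 37 °C for 1 h; wells then washed before antibody detection.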

[2] = molecular target: Proto-oncogene tyrosine-protein kinase receptor Ret (Homo sapiens) (UniProt P07949); test: Inhibition of recombinant human N-terminal GST-tagged RET (658 to end residues) expressed in baculovirus infected Sf21 insect cells at 100 nM using poly (Glu, Tyr)4:1 as substrate measured after 1 hr by ELISA relative to control
Proto-oncogene tyrosine-protein kinase receptor Ret (Homo sapiens), sequence (P07949 whole entry): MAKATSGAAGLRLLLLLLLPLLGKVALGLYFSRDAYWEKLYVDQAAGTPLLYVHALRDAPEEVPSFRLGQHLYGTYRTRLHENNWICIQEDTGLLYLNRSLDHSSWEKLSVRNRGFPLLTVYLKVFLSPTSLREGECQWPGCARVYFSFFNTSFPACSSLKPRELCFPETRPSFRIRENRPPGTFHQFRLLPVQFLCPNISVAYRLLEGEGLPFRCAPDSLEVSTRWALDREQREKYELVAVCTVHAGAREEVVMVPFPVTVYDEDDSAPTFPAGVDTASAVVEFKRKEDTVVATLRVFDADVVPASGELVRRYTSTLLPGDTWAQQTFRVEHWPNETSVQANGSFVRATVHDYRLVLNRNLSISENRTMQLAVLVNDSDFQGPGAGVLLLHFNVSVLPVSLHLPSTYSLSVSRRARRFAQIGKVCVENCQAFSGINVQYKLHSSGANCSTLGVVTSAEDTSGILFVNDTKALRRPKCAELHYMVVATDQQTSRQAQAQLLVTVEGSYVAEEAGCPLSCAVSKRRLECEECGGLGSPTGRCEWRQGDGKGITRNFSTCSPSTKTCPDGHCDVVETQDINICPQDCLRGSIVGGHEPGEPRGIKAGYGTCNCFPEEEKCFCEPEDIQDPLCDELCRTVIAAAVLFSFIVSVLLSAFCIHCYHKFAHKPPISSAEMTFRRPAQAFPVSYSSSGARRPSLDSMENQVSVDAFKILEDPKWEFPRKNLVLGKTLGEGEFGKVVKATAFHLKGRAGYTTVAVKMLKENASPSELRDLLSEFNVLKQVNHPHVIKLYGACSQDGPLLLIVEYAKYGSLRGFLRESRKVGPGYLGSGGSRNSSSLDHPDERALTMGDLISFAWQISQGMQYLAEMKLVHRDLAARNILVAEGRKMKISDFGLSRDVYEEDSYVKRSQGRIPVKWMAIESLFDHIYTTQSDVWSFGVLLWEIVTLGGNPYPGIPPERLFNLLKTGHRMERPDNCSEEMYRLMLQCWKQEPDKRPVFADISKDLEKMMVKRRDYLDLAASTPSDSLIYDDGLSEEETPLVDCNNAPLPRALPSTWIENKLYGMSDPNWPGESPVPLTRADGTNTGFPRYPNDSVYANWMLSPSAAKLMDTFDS
Procedure, shortened: (§2)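 Recombinant kinase was incubated with compound in reaction buffer containing 5 μM ATP, in wells precoated with poly(Glu,Tyr) 4:1, for 1 h at 37 °C. Phosphorylation was detected by ELISA.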

[3] = molecular target: Proto-oncogene tyrosine-protein kinase receptor Ret (Homo sapiens) (UniProt P07949); test: Inhibition of recombinant human N-terminal GST-tagged RET (658 to end residues) expressed in baculovirus infected Sf21 insect cells at 10 nM using poly (Glu, Tyr)4:1 as substrate measured after 1 hr by ELISA relative to control; procedure, shortened: as §2
[4] = molecular target: Receptor tyrosine-protein kinase erbB-2 (Homo sapiens) (UniProt P04626); test: Inhibition of recombinant Erbb2 (unknown origin) at 1000 nM using poly (Glu, Tyr)4:1 as substrate measured after 1 hr by ELISA relative to control; procedure, shortened: as §2
[5] = molecular target: Platelet-derived growth factor receptor beta (Homo sapiens) (UniProt P09619); test: Inhibition of recombinant human N-terminal His6-tagged PDGFRbeta (557 to end residues) expressed in baculovirus infected Sf21 insect cells at 1000 nM using poly (Glu, Tyr)4:1 as substrate measured after 1 hr by ELISA relative to control; procedure, shortened: as §1
Platelet-derived growth factor receptor beta (Homo sapiens), sequence (P09619 whole entry): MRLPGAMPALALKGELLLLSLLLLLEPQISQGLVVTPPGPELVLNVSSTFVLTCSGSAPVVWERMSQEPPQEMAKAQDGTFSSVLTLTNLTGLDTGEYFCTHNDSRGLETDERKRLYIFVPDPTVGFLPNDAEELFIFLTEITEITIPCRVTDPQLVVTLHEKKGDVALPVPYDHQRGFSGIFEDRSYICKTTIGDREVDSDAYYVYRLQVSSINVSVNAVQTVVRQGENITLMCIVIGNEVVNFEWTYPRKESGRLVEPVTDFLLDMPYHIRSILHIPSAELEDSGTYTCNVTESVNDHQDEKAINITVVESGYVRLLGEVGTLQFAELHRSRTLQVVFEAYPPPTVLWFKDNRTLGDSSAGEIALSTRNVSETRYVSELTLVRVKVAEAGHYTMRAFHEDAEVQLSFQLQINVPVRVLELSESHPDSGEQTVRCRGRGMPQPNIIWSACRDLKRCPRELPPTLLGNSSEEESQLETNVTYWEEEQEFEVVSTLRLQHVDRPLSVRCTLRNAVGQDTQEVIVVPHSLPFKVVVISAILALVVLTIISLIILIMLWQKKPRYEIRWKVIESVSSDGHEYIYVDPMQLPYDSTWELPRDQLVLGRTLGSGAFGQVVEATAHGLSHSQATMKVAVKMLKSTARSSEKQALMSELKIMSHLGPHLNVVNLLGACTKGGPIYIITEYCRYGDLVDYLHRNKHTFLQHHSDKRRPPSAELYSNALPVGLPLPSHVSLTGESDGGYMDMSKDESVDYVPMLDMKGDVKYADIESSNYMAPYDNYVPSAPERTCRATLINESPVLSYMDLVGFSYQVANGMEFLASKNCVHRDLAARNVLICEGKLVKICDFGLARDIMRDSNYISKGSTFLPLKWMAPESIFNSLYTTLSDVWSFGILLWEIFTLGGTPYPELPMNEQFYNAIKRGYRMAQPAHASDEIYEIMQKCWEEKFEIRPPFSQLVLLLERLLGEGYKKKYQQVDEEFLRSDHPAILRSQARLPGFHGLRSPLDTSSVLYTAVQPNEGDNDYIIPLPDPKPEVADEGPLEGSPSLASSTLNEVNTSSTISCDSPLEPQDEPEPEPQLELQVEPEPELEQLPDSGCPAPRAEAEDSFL

[6] = Cytotoxicity against mouse RAW264.7 cells assessed as reduction in cell viability measured after 24 hrs by CCK8 assay; format: cell-based
Procedure, shortened: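 RAW264.7 cells were seeded in triplicate in DMEM and exposed to compound for 24 h. CCK-8 was added, incubated 1 h, and absorbance read at 450 nm with 570 nm reference. CC50 from log(inhibitor) versus normalized response nonlinear fit.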

[7] = Elimination half life in Sprague-Dawley rat at 5 mg/kg, po administered via gavage by LC-MS/MS analysis; format: ADME, organism-based; conditions: in vivo, read-out: beta t1/2 (converted)
Procedure, shortened: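 Male SD rats (200 ± 20 g) were fasted 12 h with free access to water, n = 3 per group. One group received 2 mg/kg iv in DMSO/EtOH/PEG300/saline (5/5/40/50). The other received 5 mg/kg by oral gavage in DMSO/HPMC (5/95). Femoral-vein plasma was taken at 15–1440 min, methanol-precipitated with internal standard, and measured by LC–MS/MS. Noncompartmental analysis; AUC by trapezoidal method.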

[8] = molecular target: Proto-oncogene tyrosine-protein kinase Src (Homo sapiens) (UniProt P12931); test: Inhibition of recombinant human full-length N-terminal His6-tagged Src expressed in Sf21 insect cells at 10 nM using poly (Glu, Tyr)4:1 as substrate measured after 1 hr by ELISA relative to control; procedure, shortened: as §1
Proto-oncogene tyrosine-protein kinase Src (Homo sapiens), sequence (P12931 2-536 limits assumed): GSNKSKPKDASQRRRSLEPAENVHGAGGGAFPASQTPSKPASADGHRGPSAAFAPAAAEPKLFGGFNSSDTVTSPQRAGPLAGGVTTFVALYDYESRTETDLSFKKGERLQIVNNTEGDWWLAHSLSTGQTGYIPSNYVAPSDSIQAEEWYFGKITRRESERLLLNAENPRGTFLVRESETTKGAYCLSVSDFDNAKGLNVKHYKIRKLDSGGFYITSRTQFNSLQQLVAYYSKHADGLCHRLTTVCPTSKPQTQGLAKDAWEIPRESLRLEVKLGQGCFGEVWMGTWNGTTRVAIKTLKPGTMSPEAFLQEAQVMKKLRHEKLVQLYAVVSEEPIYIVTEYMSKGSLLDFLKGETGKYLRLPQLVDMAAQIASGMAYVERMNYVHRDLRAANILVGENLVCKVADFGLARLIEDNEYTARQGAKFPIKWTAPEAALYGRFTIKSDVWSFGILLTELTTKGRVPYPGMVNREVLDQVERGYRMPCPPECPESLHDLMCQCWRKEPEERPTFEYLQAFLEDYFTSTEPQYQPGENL

Mus musculus = test: Antiinflammatory activity in BALB/c mouse assessed as reduction in LPS-induced TNFalpha production at 20 to 40 mg/kg, po pretreated for 4 hrs followed by LPS-stimulation and measured after 1.5 hrs by ELISA; format: functional, organism-based
Procedure, shortened: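 Female BALB/c mice, 8 weeks old, n = 6 per group, dosed orally at 20 or 40 mg/kg in 0.5% CMC-Na/0.25% Tween-80 4 h before ip LPS 5 mg/kg. Orbital-sinus blood was taken at 1.5 h (TNF-α) and 3 h (IL-6). Serum cytokines measured by ELISA. Mean ± SEM, one-way ANOVA with Dunnett's test.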

RAW264.7 = test: Antiinflammatory activity in mouse RAW264.7 cells assessed as reduction in LPS-induced IL6 release measured after 24 hrs by ELISA; format: functional, cell-based; conditions: RAW264.7, 24 h
Procedure, shortened: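 RAW264.7 cells in DMEM with 10% FBS and 0.125% DMSO were incubated with compound, then primed with LPS 1 μg/mL for 24 h. Supernatant TNF-α and IL-6 measured by mouse ELISA. IC50 from log(inhibitor) versus normalized response nonlinear fit.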

[9] = molecular target: Fibroblast growth factor receptor 2 (Homo sapiens, UniProt P21802); test: Inhibition of recombinant human N-terminal His6-tagged FGFR2 (456 to 770 residues) expressed in baculovirus infected Sf21 insect cells at 100 nM using poly (Glu, Tyr)4:1 as substrate measured after 1 hr by ELISA relative to control; procedure, shortened: as §2
[10] = molecular target: Vascular endothelial growth factor receptor 3 (Homo sapiens) (UniProt P35916); test: Inhibition of recombinant VEGFR3 (unknown origin) at 10 nM using poly (Glu, Tyr)4:1 as substrate measured after 1 hr by ELISA relative to control; procedure, shortened: as §2
[11] = molecular target: Proto-oncogene tyrosine-protein kinase Src (Homo sapiens) (UniProt P12931); test: Inhibition of recombinant human full-length N-terminal His6-tagged Src expressed in Sf21 insect cells at 1000 nM using poly (Glu, Tyr)4:1 as substrate measured after 1 hr by ELISA relative to control; procedure, shortened: as §1
[12] = molecular target: Receptor tyrosine-protein kinase erbB-4 (Homo sapiens) (UniProt Q15303); test: Inhibition of recombinant human N-terminal His6-tagged Erbb4 (706 to 991 residues) expressed in baculovirus infected Sf21 insect cells at 1000 nM using poly (Glu, Tyr)4:1 as substrate measured after 1 hr by ELISA relative to control; procedure, shortened: as §2
Receptor tyrosine-protein kinase erbB-4 (Homo sapiens), sequence (Q15303 whole entry, the tested form may be a part): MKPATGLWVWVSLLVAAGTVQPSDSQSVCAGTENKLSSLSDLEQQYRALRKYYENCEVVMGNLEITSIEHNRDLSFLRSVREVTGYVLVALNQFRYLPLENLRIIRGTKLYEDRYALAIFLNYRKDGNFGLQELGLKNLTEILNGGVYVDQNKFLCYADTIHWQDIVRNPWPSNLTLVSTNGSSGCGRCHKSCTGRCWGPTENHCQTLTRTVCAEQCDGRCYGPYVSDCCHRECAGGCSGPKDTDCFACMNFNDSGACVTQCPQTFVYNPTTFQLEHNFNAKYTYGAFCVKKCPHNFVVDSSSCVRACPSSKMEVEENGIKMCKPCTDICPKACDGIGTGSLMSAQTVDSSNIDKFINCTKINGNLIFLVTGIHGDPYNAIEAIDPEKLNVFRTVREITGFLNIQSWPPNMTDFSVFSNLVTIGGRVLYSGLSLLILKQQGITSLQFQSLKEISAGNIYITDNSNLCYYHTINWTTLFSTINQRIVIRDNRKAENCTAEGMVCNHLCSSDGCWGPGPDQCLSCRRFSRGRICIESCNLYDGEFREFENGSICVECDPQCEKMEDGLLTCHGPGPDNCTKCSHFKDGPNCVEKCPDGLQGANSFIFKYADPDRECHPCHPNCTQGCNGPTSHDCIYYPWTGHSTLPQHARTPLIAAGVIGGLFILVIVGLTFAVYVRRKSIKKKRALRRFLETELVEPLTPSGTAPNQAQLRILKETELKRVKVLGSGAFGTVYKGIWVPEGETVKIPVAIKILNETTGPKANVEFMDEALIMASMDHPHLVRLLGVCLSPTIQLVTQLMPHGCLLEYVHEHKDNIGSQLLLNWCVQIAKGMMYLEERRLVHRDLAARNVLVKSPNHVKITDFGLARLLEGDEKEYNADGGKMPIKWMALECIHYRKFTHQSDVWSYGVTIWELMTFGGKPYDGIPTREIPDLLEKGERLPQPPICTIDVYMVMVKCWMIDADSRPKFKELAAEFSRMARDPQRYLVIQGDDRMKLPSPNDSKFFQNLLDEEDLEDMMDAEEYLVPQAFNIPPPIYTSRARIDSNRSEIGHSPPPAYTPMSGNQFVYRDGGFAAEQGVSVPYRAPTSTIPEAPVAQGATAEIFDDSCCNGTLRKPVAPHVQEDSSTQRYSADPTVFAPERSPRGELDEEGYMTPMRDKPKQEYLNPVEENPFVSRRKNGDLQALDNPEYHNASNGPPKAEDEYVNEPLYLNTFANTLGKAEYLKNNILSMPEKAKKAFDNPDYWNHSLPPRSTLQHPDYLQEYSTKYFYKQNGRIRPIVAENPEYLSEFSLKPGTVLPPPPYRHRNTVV

[13] = Tmax in Sprague-Dawley rat at 5 mg/kg, po administered via gavage by LC-MS/MS analysis; format: ADME, organism-based; conditions: in vivo
Procedure, shortened: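 Male SD rats (200 ± 20 g), fasted 12 h, n = 3; oral gavage 5 mg/kg in DMSO/HPMC (5/95). Femoral vein blood at 15–1440 min; plasma precipitated with methanol plus internal standard, LC–MS/MS; noncompartmental analysis, Tmax observed directly, MRT = AUMC/AUC.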

[14] = molecular target: Platelet-derived growth factor receptor beta (Homo sapiens) (UniProt P09619); test: Inhibition of recombinant human N-terminal His6-tagged PDGFRbeta (557 to end residues) expressed in baculovirus infected Sf21 insect cells at 100 nM using poly (Glu, Tyr)4:1 as substrate measured after 1 hr by ELISA relative to control; procedure, shortened: as §1
FLT3 = FLT3 (Homo sapiens, UniProt P36888); test: Inhibition of recombinant human N-terminal GST-tagged FLT3 (564 to end residues) expressed in Sf21 insect cells at 1000 nM using poly (Glu, Tyr)4:1 as substrate measured after 1 hr by ELISA relative to control; conditions: probe poly (Glu, Tyr)4:1; procedure, shortened: as §2
[15] = molecular target: Tyrosine-protein kinase ABL1 (Homo sapiens) (UniProt P00519); test: Inhibition of recombinant human N-terminal His6-tagged Abl (27 to end residues) expressed in baculovirus infected Sf21 insect cells at 10 nM using poly (Glu, Tyr)4:1 as substrate measured after 1 hr by ELISA relative to control; procedure, shortened: as §2

In the case of `Cc1ccc(C(=O)Nc2ccc(Cl)cc2)cc1C#Cc1cc(-c2cnn(C)c2)cnc1N`, the inhibition [1] is reported as 8%, the inhibition [2] is reported as 77.6% and the inhibition [3] is reported as 42.7%. For the same molecule, the inhibition [4] was 9.5%, the inhibition [5] was 87.9% and the CC50 at 24 h [6] was 66 µM. The half-life [7] was 2.21 h, the inhibition [8] was 1.5% and the Activity (Mus musculus) was “Active”. The IC50 (RAW264.7) was 0.13 µM, the inhibition [9] was 16.2% and the inhibition [10] was 27.3%. It also gave an inhibition [11] of 72.8%, an inhibition [12] of 1.6% and a Tmax [13] of 4 h. The inhibition [14] was 70.5%, the inhibition at 1 h, 1 µM (FLT3) was 5.9% and the inhibition [15] was 0%.
